Source: ChEMBL document CHEMBL1126697, “Bis(heteroaryl)piperazine (BHAP) reverse transcriptase inhibitors: structure-activity relationships of novel substituted indole analogues and the identification of 1-[(5-methanesulfonamido-1H-indol-2-yl)-carbonyl]-4-[3- [(1-methylethyl)amino]-pyridinyl]piperazine monomethanesulfonate (U-90152S), a …” (J Med Chem, 1993)
Counter-ions that a name gives are not always drawn.

What was measured:
[1] = system: Human immunodeficiency virus 1; experiment: Inhibition of HIV-1 D34 replication in human peripheral blood mononuclear cells.; type: functional; conditions: read-out: ED50 (the source's name)
How it was run: (§1)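 PBMC (1×10^6 cells) infected with inoculum containing 1 ng p24 of HIV-1 D34 isolate. Supernatant p24 measured 4 days after infection. Four drug concentrations, 10-fold dilution series. ED50 given as a range when it fell between dilutions. Viability by mitogen-stimulated cell proliferation. Mesylate salts used in this assay.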

[2] = system: Human immunodeficiency virus 1; experiment: Inhibition of HIV-1 IIIB replication in MT2 (human lymphocyte) cells.; type: functional; conditions: Human immunodeficiency virus 1, MT2; read-out: ED50 (the source's name)
How it was run: (§2)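 HIV-1 IIIb infected MT-2 cells at multiplicity of infection 0.001. Syncytium formation scored 4 days post-infection, at peak viral cytopathic effect. Three drug concentrations, 10-fold dilution series. ED50 given as a range when it fell between dilutions. Viability by trypan blue exclusion.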

[3] = system: MT2; experiment: Cytotoxic concentration against MT-2 cells; type: functional; conditions: Homo sapiens; how it was run: as §2
[4] = Cytotoxic concentration against PBMC cells; type: functional; conditions: Homo sapiens; how it was run: as §1
[5] = target: Human immunodeficiency virus type 1 reverse transcriptase (Human immunodeficiency virus 1, UniProt Q72547); experiment: In vitro inhibition of HIV-1 reverse transcriptase
[6] = target: Human immunodeficiency virus type 1 reverse transcriptase (Human immunodeficiency virus 1) (UniProt Q72547); experiment: In vitro inhibition of HIV-1 reverse transcriptase at 100 uM
[7] = system: Human immunodeficiency virus 1; experiment: Inhibition of HIV-1 replication in human lymphocytes [peripheral blood mononuclear cells (PBMC)/D34 was determined as effective dose; type: functional; conditions: read-out: ED50 (the source's name); how it was run: as §1

SMILES: CC(C)Nc1cccnc1N1CCN(C(=O)c2cc3cc(NS(=O)(=O)C(F)(F)F)ccc3[nH]2)CC1
- EC50 [1]: 0.1 µM
- EC50 [2]: 0.2 µM
- CC50 [3]: > 10 µM
- CC50 [4]: > 10 µM
- IC50 [5]: 8.3 µM
- inhibition [6]: 94%

SMILES: CCNc1cccnc1N1CCN(C(=O)c2cc3ccccc3[nH]2)CC1
- EC50 [1]: 0.01 µM
- EC50 [2]: 0.3 µM
- CC50 [3]: > 10 µM
- CC50 [4]: > 10 µM
- IC50 [5]: 4 µM
- inhibition [6]: 96%

SMILES: CCNc1cccnc1N1CCN(C(=O)c2cc3cc(OC)ccc3[nH]2)CC1 [ATEVIRDINE MESYLATE]
- EC50 [1]: 0.001 µM
- EC50 [2]: < 0.2 µM
- CC50 [3]: > 10 µM
- CC50 [4]: > 10 µM
- inhibition [6]: 92%

SMILES: Cc1ccnc2c1NC(=O)c1cccnc1N2C1CC1 [NEVIRAPINE]
- EC50 [1]: 0.01 µM
- CC50 [3]: > 10 µM
- CC50 [4]: > 10 µM
- inhibition [6]: 93%

SMILES: CC(C)Nc1cccnc1N1CCN(C(=O)c2cc3cc(O)ccc3[nH]2)CC1
- EC50 [1]: 0.001 µM
- EC50 [2]: < 0.26 µM
- CC50 [3]: > 10 µM
- CC50 [4]: > 10 µM
- IC50 [5]: 1.3 µM
- inhibition [6]: 98%

SMILES: Cc1ccc2[nH]c(C(=O)N3CCN(c4ncccc4NC(C)C)CC3)cc2c1
- EC50 [1]: 0.01 µM
- EC50 [2]: 0.26 µM
- CC50 [3]: > 10 µM
- CC50 [4]: > 10 µM
- IC50 [5]: 34 µM
- inhibition [6]: 68%

SMILES: CC(=O)Nc1ccc2[nH]c(C(=O)N3CCN(c4ncccc4NC(C)C)CC3)cc2c1
- EC50 [1]: 0.01 µM
- EC50 [2]: > 10 µM
- CC50 [3]: > 10 µM
- CC50 [4]: > 10 µM
- IC50 [5]: 1.8 µM
- inhibition [6]: 94%

SMILES: COc1ccc2cc(C(=O)N3CCN(c4ncccc4NC(C)C)CC3)[nH]c2c1
- EC50 [1]: 0.01 µM
- EC50 [2]: < 0.25 µM
- CC50 [3]: > 10 µM
- CC50 [4]: > 10 µM
- IC50 [5]: 1.3 µM
- inhibition [6]: 97%

SMILES: CC(C)Nc1cccnc1N1CCN(C(=O)c2cc3ccccc3[nH]2)CC1
- EC50 [1]: 0.001 µM
- EC50 [2]: 0.3 µM
- CC50 [3]: > 10 µM
- CC50 [4]: > 10 µM
- IC50 [5]: 1.2 µM
- inhibition [6]: 96%

SMILES: CCc1cc(NCc2nc3c(Cl)ccc(Cl)c3o2)c(O)nc1C [L-697661]
- EC50 [1]: < 0.0001 µM
- EC50 [2]: < 0.3 µM
- CC50 [3]: > 10 µM
- CC50 [4]: > 10 µM
- IC50 [5]: 2.7 µM
- inhibition [6]: 98%

SMILES: CC(C)Nc1cccnc1N1CCN(C(=O)c2cc3ccc(C#N)cc3[nH]2)CC1
- CC50 [3]: > 10 µM
- CC50 [4]: > 10 µM
- IC50 [5]: 3.9 µM
- inhibition [6]: 74%

SMILES: CC(C)Nc1cccnc1N1CCN(C(=O)c2cc3ccc(C=O)cc3[nH]2)CC1
- EC50 [1]: 0.0001 µM
- EC50 [2]: < 0.26 µM
- CC50 [3]: > 10 µM
- CC50 [4]: > 10 µM
- IC50 [5]: 1.4 µM
- inhibition [6]: 94%

SMILES: CC(C)Nc1cccnc1N1CCN(C(=O)c2cc3cc(OS(C)(=O)=O)ccc3[nH]2)CC1
- CC50 [3]: > 10 µM
- CC50 [4]: > 10 µM
- IC50 [5]: 5.5 µM
- inhibition [6]: 97%

SMILES: CC(C)Nc1cccnc1N1CCN(C(=O)c2cc3cc(NS(C)(=O)=O)ccc3[nH]2)CC1 [DELAVIRDINE]
- EC50 [1]: 0.0001 µM
- EC50 [2]: 0.01 µM
- CC50 [3]: > 30 µM
- CC50 [4]: > 10 µM

SMILES: CC(C)Nc1cccnc1N1CCN(C(=O)c2cc3cc(N(C)S(C)(=O)=O)ccc3[nH]2)CC1
- EC50 [1]: 0.001 µM
- CC50 [3]: > 10 µM
- CC50 [4]: > 10 µM
- IC50 [5]: 5.6 µM
- inhibition [6]: 95%

SMILES: CC(C)Nc1cccnc1N1CCN(C(=O)c2cc3cc(OCc4ccccc4)ccc3[nH]2)CC1
- EC50 [1]: 0.01 µM
- EC50 [2]: < 0.21 µM
- CC50 [3]: > 10 µM
- CC50 [4]: > 10 µM
- IC50 [5]: 4.3 µM
- inhibition [6]: 74%

SMILES: CCNc1cccnc1N1CCN(C(=O)c2cc3cc(O)ccc3[nH]2)CC1
- EC50 [2]: 0.27 µM
- EC50 [7]: 0.01 µM
- CC50 [3]: > 10 µM
- CC50 [4]: > 10 µM
- IC50 [5]: 2 µM
- inhibition [6]: 89%

SMILES: CC(C)Nc1cccnc1N1CCN(C(=O)c2cc3ccc(F)cc3[nH]2)CC1
- EC50 [1]: 0.001 µM
- EC50 [2]: 0.26 µM
- CC50 [3]: > 10 µM
- CC50 [4]: > 10 µM
- IC50 [5]: 4.4 µM
- inhibition [6]: 96%

SMILES: COC(=O)Nc1ccc2[nH]c(C(=O)N3CCN(c4ncccc4NC(C)C)CC3)cc2c1
- EC50 [1]: 0.0001 µM
- CC50 [3]: > 10 µM
- CC50 [4]: > 10 µM
- IC50 [5]: 2.5 µM
- inhibition [6]: 96%

SMILES: CC(C)Nc1cccnc1N1CCN(C(=O)c2cc3ccc(OCc4ccccc4)cc3[nH]2)CC1
- EC50 [1]: 0.1 µM
- CC50 [3]: > 10 µM
- CC50 [4]: > 10 µM
- IC50 [5]: 37 µM
- inhibition [6]: 65%

SMILES: Cc1cn([C@H]2C[C@H](N=[N+]=[N-])[C@@H](CO)O2)c(=O)[nH]c1=O [ZIDOVUDINE]
- EC50 [1]: 0.001 µM
- EC50 [2]: 0.07 µM
- CC50 [3]: > 10 µM
- CC50 [4]: > 10 µM

SMILES: CC(C)Nc1cccnc1N1CCN(C(=O)c2cc3ccc(O)cc3[nH]2)CC1
- CC50 [3]: > 10 µM
- CC50 [4]: > 10 µM
- IC50 [5]: 1.2 µM
- inhibition [6]: 97%

SMILES: CC(C)Nc1cccnc1N1CCN(C(=O)c2cc3cc(N)ccc3[nH]2)CC1
- EC50 [1]: 0.01 µM
- CC50 [3]: > 10 µM
- CC50 [4]: > 10 µM
- IC50 [5]: 1 µM
- inhibition [6]: 94%

SMILES: CC(C)Nc1cccnc1N1CCN(C(=O)c2cc3ccc(NS(C)(=O)=O)cc3[nH]2)CC1
- EC50 [1]: 0.0001 µM
- EC50 [2]: < 0.02 µM
- CC50 [3]: > 10 µM
- CC50 [4]: > 10 µM
- IC50 [5]: 0.5 µM
- inhibition [6]: 98%

SMILES: CC(C)Nc1cccnc1N1CCN(C(=O)c2cc3ccc(OS(C)(=O)=O)cc3[nH]2)CC1
- CC50 [3]: > 10 µM
- CC50 [4]: > 10 µM
- IC50 [5]: 2.2 µM
- inhibition [6]: 97%

SMILES: CC(C)Nc1cccnc1N1CCN(C(=O)c2cc3ccc(CO)cc3[nH]2)CC1
- EC50 [1]: 0.001 µM
- EC50 [2]: < 0.25 µM
- CC50 [3]: > 10 µM
- CC50 [4]: > 10 µM
- IC50 [5]: 0.76 µM
- inhibition [6]: 98%

SMILES: CC(C)Nc1cccnc1N1CCN(C(=O)c2cc3cc(NC(=O)C(F)(F)F)ccc3[nH]2)CC1
- EC50 [1]: 0.001 µM
- EC50 [2]: 0.21 µM
- CC50 [3]: > 10 µM
- CC50 [4]: > 10 µM
- IC50 [5]: 27 µM
- inhibition [6]: 85%
